This note sets out measurements from ChEMBL document CHEMBL1152785, “Synthesis and biological evaluation of a series of novel inhibitor of Nek2/Hec1 analogues” (J Med Chem, 2009).

For orientation: IC50 means the concentration that inhibits the measured activity by half. A low value points to higher potency.

Experiment [1] has as its system MDA-MB-231. As to the kind of experiment: Cytotoxicity against human MDA-MB-231 cells after 4 days XTT assay. Type of experiment: functional, cell-based. The following applies: MDA-MB-231, 96 h. The gist of the method: (§1)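 XTT assay with four-day drug treatment. Cells were plated one day before dosing and drug was added on day 2. XTT was read on day 5 after drug addition by absorbance at 595 nm. Absorbance was converted to percent survival against mock-treated cells to give dose-dependent cytotoxicity. Triplicate sets. HeLa, MDA-MB231 and MDA-MB468 were maintained in DMEM with 10% FBS.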

For experiment [2], the system named is MDA-MB-468. As to the kind of experiment: Cytotoxicity against human MDA-MB-468 cells after 4 days by XTT assay. Type of experiment: functional, cell-based. The following applies: MDA-MB-468, 96 h. Summed up: as §1
The subject of experiment [3] is HeLa. As to the kind of experiment: Cytotoxicity against human HeLa cells after 4 days by XTT assay. Type of experiment: functional, cell-based. As to conditions: 96 h. The gist of the method: as §1
A general note: Tetrazolium dyes change colour on reduction, which living cells bring about.

For experiment [4], the system named is K562. As to the kind of experiment: Cytotoxicity against human K562 cells after 4 days by XTT assay. Type of experiment: functional, cell-based. The following applies: K562, 96 h.
The target in experiment [5] is T1, Serine/threonine-protein kinase Nek2 (Homo sapiens) (UniProt P51955).
T1 sequence (whole entry): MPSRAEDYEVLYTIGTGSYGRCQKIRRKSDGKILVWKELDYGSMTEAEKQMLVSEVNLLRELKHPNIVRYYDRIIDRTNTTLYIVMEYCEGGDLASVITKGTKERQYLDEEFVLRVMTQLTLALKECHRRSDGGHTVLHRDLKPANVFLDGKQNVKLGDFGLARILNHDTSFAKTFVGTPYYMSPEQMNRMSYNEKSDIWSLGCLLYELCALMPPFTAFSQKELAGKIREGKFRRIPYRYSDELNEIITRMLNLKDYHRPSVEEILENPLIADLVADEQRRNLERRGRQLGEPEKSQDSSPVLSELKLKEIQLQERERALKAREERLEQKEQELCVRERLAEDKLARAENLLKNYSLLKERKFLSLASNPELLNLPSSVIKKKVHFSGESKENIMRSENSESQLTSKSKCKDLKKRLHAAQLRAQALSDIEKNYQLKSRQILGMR
As to the kind of experiment: Binding affinity to NeK2 in human HeLa cell extract by affinity pulldown assay. Type of experiment: cell-free. Summed up:
(§2)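 Compounds were conjugated to affi-gel matrix. HeLa cell extract was incubated with control or compound-conjugated matrices and the precipitates were washed thoroughly. Bound proteins were resolved by SDS-PAGE and Western blotted for Hec1 and Nek2. Whole cell extract served as input, in duplicates.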

In experiment [6] the target is T2, Kinetochore protein NDC80 homolog (Homo sapiens) (UniProt O14777).
T2 sequence (whole entry): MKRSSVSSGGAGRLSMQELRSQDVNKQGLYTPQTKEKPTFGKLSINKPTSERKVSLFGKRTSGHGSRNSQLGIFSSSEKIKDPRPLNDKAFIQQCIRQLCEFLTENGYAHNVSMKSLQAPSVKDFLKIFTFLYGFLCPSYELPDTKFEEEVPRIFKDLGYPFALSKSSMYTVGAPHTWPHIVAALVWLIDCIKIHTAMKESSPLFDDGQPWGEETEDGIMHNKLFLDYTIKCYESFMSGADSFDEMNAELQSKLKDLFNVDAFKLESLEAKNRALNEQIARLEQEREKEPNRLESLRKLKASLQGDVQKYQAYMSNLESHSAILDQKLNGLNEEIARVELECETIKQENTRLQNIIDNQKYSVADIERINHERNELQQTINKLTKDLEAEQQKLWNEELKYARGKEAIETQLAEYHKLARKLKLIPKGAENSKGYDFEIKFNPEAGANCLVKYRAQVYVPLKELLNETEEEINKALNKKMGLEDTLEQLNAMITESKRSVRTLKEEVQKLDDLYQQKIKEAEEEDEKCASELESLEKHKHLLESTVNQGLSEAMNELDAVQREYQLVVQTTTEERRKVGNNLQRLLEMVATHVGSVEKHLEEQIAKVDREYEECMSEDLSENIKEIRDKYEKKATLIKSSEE
As to the kind of experiment: Binding affinity to Hec1 in human HeLa cell extract by affinity pulldown assay. Type of experiment: cell-free. Summed up:
as §2

The test system of experiment [7] is HeLa. As to the kind of experiment: Anticancer activity against human HeLa cells assessed as reduction of Nek2 level at 25 uM by Western blot assay. Type of experiment: functional, cell-based. On the technique in general: In western blotting, separated proteins are transferred to a membrane and probed.
Experiment [8] has as its system HeLa. As to the kind of experiment: Cell cycle arrest in human HeLa cells assessed as accumulation at subG1 phase at 2.5 uM after 72 hrs by FACS analysis. Type of experiment: functional. The gist of the method:
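HeLa cells were treated with compound at 2.5 μM, with buffer as mock control. Phase contrast images were taken at various time points to assess dying-cell morphology such as membrane bubbling. Cell cycle profiling was done by FACS at 72 h.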
(In general: In flow cytometry, cells or beads pass a laser one at a time.)

Molecules are shown by their SMILES. Activity calls are given as the source filed them. No cut-off for these calls is given here. A value given as a limit tells only on which side of the number the result lay.

Take `COc1ccc(C(=O)/N=c2\scc(-c3c(C)cc(C)cc3C)n2C)c(OC)c1`: the IC50 in experiment [1] was determined as 22.1 µM; in experiment [2], 21 µM; in experiment [3], 22 µM; in experiment [4] it was 23.7 µM.

For the compound `Cc1ccc(-c2csc(NC(=O)c3cccnc3)n2)c(C)c1`, the IC50 in experiment [1] is 4.1 µM; in experiment [2], 5.5 µM; in experiment [3] it was 5.8 µM; in experiment [4] it was 8.2 µM.

Regarding `Cc1ccc(-c2csc(N(C)C(=O)c3ccccc3)n2)c(C)c1`, the IC50 stood at 13.5 µM in experiment [1], 16 µM in experiment [2], 20.2 µM in experiment [3] and 14.8 µM in experiment [4].

`Cc1ccc(-c2csc(NC(=O)c3nccs3)n2)c(C)c1`: the IC50 in experiment [1] was determined as 2.9 µM; in experiment [2] it was 6.2 µM; in experiment [3], 7.4 µM; in experiment [4] it was 10.1 µM.

With `Cc1cc(C)c(-c2csc(NC(=O)c3nccs3)n2)c(C)c1`, the IC50 in experiment [1] came out at 4.7 µM; in experiment [2], 11.8 µM; in experiment [3] it was 11.2 µM; in experiment [4], 14.5 µM.

Regarding `Cc1cc(C)c(-c2csc(N(CC(=O)O)C(=O)c3ccccc3)n2)c(C)c1`, the 50% inhibitory concentration (IC50) in experiment [1], in experiment [2], in experiment [3] and in experiment [4] was above 40 µM throughout.

Regarding `Cc1cc(C)c(-c2csc(NC(=O)c3ccccc3C(F)(F)F)n2)c(C)c1`, the half-inhibitory concentration (IC50) is 5.9 µM in experiment [1], 4.1 µM in experiment [2], 10.6 µM in experiment [3] and 7.5 µM in experiment [4].

Take `Cc1cc(C)c(-c2csc(N)n2)c(C)c1`: the IC50 in experiment [1], in experiment [2], in experiment [3] and in experiment [4] was above 40 µM throughout.

On to `COc1ccc(C(=O)Nc2nc(-c3ccc(C)cc3C)cs2)c(OC)c1`, for which the IC50 was 23.4 µM in experiment [1], above 40 µM in experiment [2], above 40 µM in experiment [3] and above 40 µM in experiment [4].

In the case of `COc1ccccc1C(=O)Nc1nc(-c2c(C)cc(C)cc2C)cs1`, the IC50 in experiment [1], in experiment [2], in experiment [3] and in experiment [4] was above 40 µM each time.

Turning to `Cc1cc(C)c(-c2csc(NC(=O)c3cccnc3)n2)c(C)c1`, the half-maximal inhibitory concentration (IC50) in experiment [1] is 3.2 µM; in experiment [2], 3 µM; in experiment [3], 3.6 µM; in experiment [4], 3.9 µM.

On to `Cc1ccc(-c2coc(NC(=O)c3ccccc3)n2)c(C)c1`, for which the IC50 in experiment [1] is 14.4 µM; in experiment [2], 16 µM; in experiment [3] it was 18.6 µM; in experiment [4], 19.2 µM.

On to `Cc1ccc(-c2csc(NC(=O)c3ccccn3)n2)c(C)c1`, for which the IC50 in experiment [1] worked out at 7.5 µM; in experiment [2] it was 6.2 µM; in experiment [3], 14.5 µM; in experiment [4] it was 13.3 µM.

Turning to `Cc1ccc(-c2csc(NC(=S)c3ccccc3)n2)c(C)c1`, the IC50 was determined as 21.1 µM in experiment [1], 19.6 µM in experiment [2], 18.6 µM in experiment [3] and 22.9 µM in experiment [4].

In the case of `Cc1ccc(-c2csc(NS(=O)(=O)Cc3ccccc3)n2)c(C)c1`, the IC50 in experiment [1], in experiment [2], in experiment [3] and in experiment [4] was above 40 µM in each case.

Take `Cc1ccc(-c2csc(NC(=O)c3cnccn3)n2)c(C)c1`: the half-inhibitory concentration (IC50) in experiment [1], in experiment [2], in experiment [3] and in experiment [4] was above 25 µM each time.

For `Cc1ccc(-c2csc(NC(=O)c3cncn3C)n2)c(C)c1`, the half-inhibitory concentration (IC50) in experiment [1], in experiment [2], in experiment [3] and in experiment [4] was above 25 µM each time.

With `CCOC(=O)CN(C(=O)c1ccccc1)c1nc(-c2c(C)cc(C)cc2C)cs1`, the IC50 worked out at 15.8 µM in experiment [1], 20.2 µM in experiment [2], 22.2 µM in experiment [3] and 20.2 µM in experiment [4].

For the compound `Cc1ccc(-c2csc(N)n2)c(C)c1`, the IC50 in experiment [1], in experiment [2], in experiment [3] and in experiment [4] was above 40 µM throughout.

As to `Cc1cc(C)c(-c2csc(NC(=O)c3cnccn3)n2)c(C)c1`, the IC50 in experiment [1] turned out to be 3.2 µM; in experiment [2] it was 4.7 µM; in experiment [3], 5.7 µM; in experiment [4], 5.9 µM.

Turning to `Cc1ccc(-c2csc(NC(=O)c3ccncc3)n2)c(C)c1`, the IC50 in experiment [1] was 1.1 µM; in experiment [2], 3.4 µM; in experiment [3], 1.6 µM; in experiment [4] it was 1.2 µM. For the same compound, the result in experiment [5] was inactive.

`Cc1cc(C)c(-c2csc(NC(=O)c3cncn3C)n2)c(C)c1`: the IC50 was found to be 6.8 µM in experiment [1], 10.7 µM in experiment [2], 11.2 µM in experiment [3] and 10.1 µM in experiment [4].

Turning to `Cc1cc(C)c(-c2csc(NC(=O)c3ccccn3)n2)c(C)c1`, the IC50 in experiment [1] is 4.1 µM; in experiment [2] it was 2.3 µM; in experiment [3], 5.2 µM; in experiment [4] it was 4.9 µM.

For the compound `COc1ccc(C(=O)Nc2nc(-c3c(C)cc(C)cc3C)cs2)c(O)c1`, the IC50 in experiment [1] amounted to 11.8 µM; in experiment [2], 14.4 µM; in experiment [3] it was 14.4 µM; in experiment [4] it was 14.8 µM.

For the compound `Cc1ccc(-c2csc(NS(=O)(=O)c3ccccc3)n2)c(C)c1`, the IC50 in experiment [1], in experiment [2], in experiment [3] and in experiment [4] was above 40 µM each time. The outcome in experiment [6] and in experiment [7] was inactive. In addition, the Activity in experiment [8] is reported as 2.9%.

`Cc1cc(C)c(-c2csc(N(C)C(=O)c3ccccc3)n2)c(C)c1`: the IC50 in experiment [1] worked out at 11.6 µM; in experiment [2], 10.8 µM; in experiment [3], 14.1 µM; in experiment [4], 9.2 µM.

With `Cc1ccc(-c2csc(NC(=O)N3CCOCC3)n2)c(C)c1`, the IC50 amounted to 5.8 µM in experiment [1], 4 µM in experiment [2], 4.7 µM in experiment [3] and 4.2 µM in experiment [4].

In the case of `Cc1cc(C)c(-c2csc(NC(=O)c3ccccc3)n2)c(O)c1`, the IC50 in experiment [1] was 11.8 µM; in experiment [2], above 40 µM; in experiment [3], 13.1 µM; in experiment [4] it was 11.9 µM.

Take `Cc1cc(C)c(-c2csc(NC(=O)c3ccc(O)cc3O)n2)c(C)c1`: the IC50 in experiment [1] is 22.5 µM; in experiment [2], 21.3 µM; in experiment [3], above 40 µM; in experiment [4], above 40 µM.

For the compound `COc1ccc(C(=O)Nc2nc(-c3c(C)cc(C)cc3C)cs2)c(OC)c1`, the 50% inhibitory concentration (IC50) in experiment [1] amounted to 9.7 µM; in experiment [2] it was 11.2 µM; in experiment [3], 13.6 µM; in experiment [4], 9.5 µM.

Regarding `COc1ccc(C(=O)N(C)c2nc(-c3c(C)cc(C)cc3C)cs2)c(OC)c1`, the IC50 in experiment [1] was 10.6 µM; in experiment [2], 18.7 µM; in experiment [3], above 40 µM; in experiment [4], 15.5 µM.

In the case of `COc1cc(C)cc(C)c1-c1csc(NC(=O)c2ccccc2)n1`, the IC50 in experiment [1] came out at 7.2 µM; in experiment [2], 10.7 µM; in experiment [3], 10.6 µM; in experiment [4], 7.3 µM.
